Reference: ChEMBL document CHEMBL1143934, “Design and synthesis of biologically active analogues of vitamin K2: evaluation of their biological activities with cultured human cell lines” (Bioorg Med Chem, 2008)

B1: Vitamin K-dependent gamma-carboxylase (Homo sapiens), P38435 (protein)
chain: MAVSAGSARTSPSSDKVQKDKAELISGPRQDSRIGKLLGFEWTDLSSWRRLVTLLNRPTDPASLAVFRFLFGFLMVLDIPQERGLSSLDRKYLDGLDVCRFPLLDALRPLPLDWMYLVYTIMFLGALGMMLGLCYRISCVLFLLPYWYVFLLDKTSWNNHSYLYGLLAFQLTFMDANHYWSVDGLLNAHRRNAHVPLWNYAVLRGQIFIVYFIAGVKKLDADWVEGYSMEYLSRHWLFSPFKLLLSEELTSLLVVHWGGLLLDLSAGFLLFFDVSRSIGLFFVSYFHCMNSQLFSIGMFSYVMLASSPLFCSPEWPRKLVSYCPRRLQQLLPLKAAPQPSVSCVYKRSRGKSGQKPGLRHQLGAAFTLLYLLEQLFLPYSHFLTQGYNNWTNGLYGYSWDMMVHSRSHQHVKITYRDGRTGELGYLNPGVFTQSRRWKDHADMLKQYATCLSRLLPKYNVTEPQIYFDIWVSINDRFQQRIFDPRVDIVQAAWSPFQRTSWVQPLLMDLSPWRAKLQEIKSSLDNHTEVVFIADFPGLHLENFVSEDLGNTSIQLLQGEVTVELVAEQKNQTLREGEKMQLPAGEYHKVYTTSPSPSCYMYVYVNTTELALEQDLAYLQELKEKVENGSETGPLPPELQPLLEGEVKGGPEPTPLVQTFLRRQQRLQEIERRRNTPFHERFFRFLLRKLYVFRRSFLMTCISLRNLILGRPSLEQLAQEVTYANLRPFEAVGELNPSNTDSSHSNPPESNPDPVHSEF

Columns and labels:
MG-63 = assay: Induction of apoptosis against human MG63 cells after 72 hrs; format: functional, cell-based
How it was run: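 MG-63 osteosarcoma cells, double thymidine block (2.5 mM, 12 h each) for S-phase synchronization. Treated 3 days at 10^-5 and 10^-6 M in DMEM. Permeabilized with 0.2% Triton X plus RNase, 37 °C for 1 h. Stained with propidium iodide 50 µg/mL, 4 °C for 20 min. DNA content by flow cytometry, 488 nm. Mean ± SD of three independent experiments.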

[1] = system: Vitamin K-dependent gamma-carboxylase (Mus musculus); assay: Ratio of Vmax to Km assessed as 14CO2 incorporation for 30 mins
[2] = substrate: CC(C)=CCC/C(C)=C/CC/C(C)=C/CC/C(C)=C/CC1=C(C)C(=O)c2ccccc2C1=O; assay: (§1) Activity for gamma-glutamylcarboxylase assessed as 14CO2 incorporation
How it was run: (§2)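 Mouse liver microsomal γ-glutamylcarboxylase. Reduced (hydroquinone) vitamin K as cofactor, 8 concentrations. Fixed enzyme level with 3.6 mM FLEEL substrate. Buffer: 16 µM ProFIX19 propeptide, 1.4 mM NaH14CO3, 25 mM MOPS pH 7.0, 500 mM NaCl, 0.16% phosphatidylcholine, 0.16% CHAPS, 8 mM DTT, 0.8 M ammonium sulfate. 14CO2 incorporated into peptide over 30 min counted by scintillation. Km and Vmax from initial rates by double-reciprocal plot.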

[3] = substrate: CC1=C(C/C=C(\C)CC/C=C(\C)CC/C=C(\C)CC/C=C(\C)CO)C(=O)c2ccccc2C1=O; assay: as §1; how it was run: as §2
[4] = substrate: CC(C)=CCC/C(C)=C/CC/C(C)=C/CC/C(C)=C/CC1=C(C)C(=O)c2ccccc2C1=O; assay: (§3) Activity for gamma-glutamylcarboxylase assessed as 14CO2 incorporation for 30 mins; how it was run: as §2
[5] = substrate: CC1=C(C/C=C(\C)CC/C=C(\C)CC/C=C(\C)CC/C=C(\C)CO)C(=O)c2ccccc2C1=O; assay: as §3; how it was run: as §2

Row | Molecule | Activity (MG-63) | other results
1 | CC1=C(C/C=C(\C)CC/C=C(\C)CC/C=C(\C)CO)C(=O)c2ccccc2C1=O | Dose-dependent effect | 
2 | CC1=C(C/C=C(\C)CC/C=C(\C)CC/C=C(\C)CC/C=C(\C)CO)C(=O)c2ccccc2C1=O | Dose-dependent effect | Vmax/Km [1]: 50 pmol/microM
3 | CC(C)=CCC/C(C)=C/CC1=C(C)C(=O)c2ccccc2C1=O | Dose-dependent effect | 
4 | CC1=C(C/C=C(\C)CC/C=C(\C)C=O)C(=O)c2ccccc2C1=O | Dose-dependent effect | 
5 | CC1=C(C/C=C(\C)CC/C=C(\C)CO)C(=O)c2ccccc2C1=O | Dose-dependent effect | 
6 | CC(C)=CCC/C(C)=C/CC/C(C)=C/CC1=C(C)C(=O)c2ccccc2C1=O | Dose-dependent effect | 
7 | CC1=C(C/C=C(\C)CC/C=C(\C)CC/C=C(\C)C=O)C(=O)c2ccccc2C1=O | Dose-dependent effect | 
8 | CC(C)=CCC/C(C)=C/CC/C(C)=C/CC/C(C)=C/CC1=C(C)C(=O)c2ccccc2C1=O | Dose-dependent effect | 
9 | CC1=C(C/C=C(\C)CC/C=C(\C)CC/C=C(\C)CC/C=C(\C)C=O)C(=O)c2ccccc2C1=O | Dose-dependent effect | 
10 | B1 |  | Km [2]: 13.3 µM; Km [3]: 2 µM; Vmax [4]: 126 pmol; Vmax [5]: 99.9 pmol
